# High-throughput results (PubChem)
# STAT1 act-1 = STAT1 signaling activation; NIH 3T3 STAT1-luciferase reporter, IFN-gamma, luminescence; 100% = IFN-gamma alone, no compound; activation (% of control), % at 5.5 µM; actives 2.6% (n = 200,000);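 active = activation above the screen-wide mean activation plus 3 SD, cut at about 130% in these data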;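 also: raw ratio to IFN-gamma control signal so 100% means no change and 0% no light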
# STAT3 act-1 = STAT3 signaling activation; actives 0.91% (n = 190,000); U3A cells, IL-6 STAT3-luciferase reporter, luminescence; 100% = signal with IL-6 EC80 alone; activation (% of control), % at 5.6 µM;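 active = activation above the screen-wide mean of compound activation plus 3 SD, cut at about 130% in these data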;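 also: 0% = background luminescence of wells with medium and substrate only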
#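 System – human U3A cells carrying STAT3-luciferase construct · Probe or stimulus – Interleukin-6, 33 ng/mL · Schedule – compound 1 h, then IL-6 6 h at 37 °C · Signal – luminescence from STAT3-driven luciferase reporter · Evaluation – percent of IL-6-only median luminescence · Benchmarks – IL-6-only high control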
# STAT1 inh = reduces IFN-gamma driven STAT1 reporter signal; NIH 3T3 STAT1-luciferase reporter, luminescence; inhibition, % at 5.5 µM; actives 0.35% (n = 200,000);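 active = inhibition above a set limit, the mean inhibition across all tested compounds plus 3 SD, cut at about 34% in these data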;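 also: 0% = IFN-gamma with DMSO and 100% = IFN-gamma with 300 µM nifuroxazide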
# NF-kB neuron act = compounds increasing NF-kB expression in human neuronal cells. NF-kB reporter expression; stronger effect = higher value. fold change at 12.5 µM. actives 1.6% (n = 190,000); in the data active = fold change above about 3.3
# STAT3 blocker = STAT3 signaling inhibition; AID 862; U3A cells, IL-6 STAT3-luciferase reporter, luminescence; host cell line lacks STAT1; actives 0.89% (n = 190,000); inhibition, % at 5.5 µM;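 active = inhibition above the mean inhibition across all screened compounds plus 3 SD, cut at about 44% in these data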;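 also: 0% = DMSO only wells and 100% = 100 µM nifuroxazide control wells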
# APP 5'UTR act = activates APP 5'UTR luciferase reporter | AID 1276 | actives 1% (n = 190,000) | activation, % at 2 µM | SH-SY5Y APP 5'UTR luciferase reporter, luminescence; zero percent = DMSO vehicle wells;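 active = activation above a set limit, based on mean plus 3 SD of controls, cut at about 140% in these data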
# STAT3 act-2 = STAT3 activation, confirmation assay; AID 1267; potentiation (% of control), % at 5.7 µM; actives 64% (n = 1,200); shares compounds with STAT3 act-1; U3A STAT3-luciferase reporter, IL-6 potentiation, luminescence; U3A cells lack STAT1; 100 means same as IL-6 alone;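 active = percent activation of the STAT3 luciferase reporter above a set limit taken from the earlier primary screen, cut at about 130% in these data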;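 also: 0% = background signal of medium plus substrate and 100% = median of IL-6 with DMSO wells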
# NFkB act STAT3ct = NF-kappaB activation in STAT3 activator counter-screen; shares compounds with STAT3 act-1; human cells, NF-kappaB reporter activation; activation (% of control), % at 5.7 µM; actives 11% (n = 1,200); in the data active = activation above about 120%;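 also: reporter induced by TNF-alpha stimulation; 100% = median of stimulated DMSO wells and 0% = no signal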
# STAT1 act-2 = activates STAT1, counter-screen to STAT3 activators. AID 1318. actives 13% (n = 1,200). shares compounds with STAT3 act-1. NIH 3T3 STAT1-luciferase reporter, IFN-gamma, luminescence. activation (% of control), % at 5.7 µM;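 active = activation above the solvent-only control well mean plus 3 SD, set per screening run, cut at about 120% in these data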;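 also: 100% = IFN-gamma with DMSO median signal so 100% means no change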
# Starred values were filed as active, the others as inactive; / = no result given. Only some compounds are listed: those with a hit (about 4.9% of all), similar ones and a draw of the others.
SMILES,STAT1 act-1,STAT3 act-1,STAT1 inh,NF-kB neuron act,STAT3 blocker,APP 5'UTR act,STAT3 act-2,NFkB act STAT3ct,STAT1 act-2
O=C(NCCSc1c[nH]c2ccccc12)c1ccco1,108.7,139.9*,-9.7,1.73,-42.3,-1.4,121.2,110.1,133.3*
COc1cc(NC(=O)c2cc3ccccc3o2)c(OC)cc1Br,100.1,149.4*,-0.1,1.08,-49.5,-0.2,135.4*,100.9,101.8
O=C(O)/C=C/C(=O)NC1CC1,99.8,99.6,-0.9,0.77,2.1,-18.2,/,/,/
CCN(CC)S(=O)(=O)c1ccc(NC(=O)c2ccccc2N(C)S(C)(=O)=O)cc1,99.1,101.0,1.0,1.27,4.8,-8.8,/,/,/
COC(=O)c1ccc(N2CCN(CC(=O)c3ccc(-c4ccccc4)cc3)CC2)c([N+](=O)[O-])c1,108.1,144.1*,-9.0,1.34,-43.2,5.9,137.8*,108.1,123.7*
Cn1c(SCc2nc3ccccc3c(=O)[nH]2)nc2ccccc21,106.3,86.7,-7.4,1.33,18.2,5.0,/,/,/
C/C(=N\Nc1nc(-c2cc(C)ccc2C)cs1)c1cc2c(ccc3ccccc32)oc1=O,98.7,146.4*,1.5,1.14,-46.7,-6.4,106.5,100.2,94.8
COc1ccc(C2CC(=O)C(C=NCCN3CCN(C(=S)Nc4ccccc4)CC3)=C(O)C2)cc1OC (stereo not drawn),94.6,94.9,5.3,1.04,8.4,4.9,/,/,/
Cc1c(C(=O)N(C)C)sc2nc(-c3ccccn3)[nH]c(=O)c12,109.8,104.1,-10.7,1.38,-1.2,2.3,/,/,/
O=C(CCCSc1nc2ccccc2s1)NCc1ccco1,100.9,149.6*,-1.0,0.84,-56.5,-3.4,135.8*,100.5,96.9
CCOC(=O)c1sc(NC(=O)c2cc(-c3ccc(C)cc3)nc3ccccc23)c(C#N)c1C,106.0,106.0,-6.6,0.5,-0.7,7.2,/,/,/
Cc1cccc(NS(=O)(=O)c2cc(C(=O)NCCC3=CCCCC3)ccc2Cl)c1,81.6,101.5,20.4,0.7,5.3,0.4,/,/,/
Cc1nc2cc(-c3cccc(F)c3)nn2c(N2CCN(C(=O)c3ccco3)CC2)c1C,97.5,136.7*,2.7,1.99,-48.6,15.2,119.6,113.7,90.9
CN1C(=O)c2ccccc2C(C(=O)NCCCN2CCCC2=O)C1c1c[nH]c2ccccc12 (stereo not drawn),96.5,152.4*,2.4,0.87,-63.3,-9.9,135.6*,105.0,100.0
COc1ccc(-c2cn3cc(C(=O)NN)ccc3n2)cc1,118.7,66.3,-22.4,1.13,42.4,66.8,/,/,/
C#CCN(C(=O)CC1C(=O)NCCN1C/C=C/c1ccccc1)C1CCCCC1 (stereo not drawn),96.3,99.4,2.6,0.97,6.0,-2.2,/,/,/
COc1ccc(OC(=O)c2ccc(Cl)cc2)c(C(C)=O)c1,99.4,95.7,-0.2,1.33,15.8,33.8,/,/,/
O=S(=O)(Nc1cc(Sc2cccc3cccnc23)c(O)c2ccccc12)c1ccccc1,96.0,176.3*,4.5,0.5,-96.3,-74.9,148.2*,128.1*,128.4*
Cc1ccc(NC(=S)Nc2cccc3cnccc23)cc1,95.1,136.6*,4.9,1.39,-39.8,-10.4,142.6*,97.1,97.5
CCOc1cc(C2c3c(n[nH]c3C)C(=O)N2c2ccc(C)cc2)ccc1O (stereo not drawn),98.4,96.9,1.8,1.06,7.9,7.2,/,/,/
O=C(NCc1cccnc1)c1ccc(S(=O)(=O)N2CCCCCC2)cc1,98.1,101.3,2.7,1.01,-1.0,14.8,/,/,/
CC(C)CC1c2[nH]c3ccccc3c2CCN1C(=O)CCC(=O)N(C)C (stereo not drawn),102.8,144.5*,-5.0,1.11,-49.5,9.1,150.1*,106.8,97.6
